HIF activator: HIF pathway transcriptional activation; U2OS HRE-luciferase reporter, luminescence; normalized: DMSO 0%, desferrioxamine 100%; activation, % at 7.5 µM (by protocol); 300,000 compounds, 0.32% hits; AID 1910;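 active means mean activation of at least 10% of the iron chelator positive control signal, with at least half of replicates also reaching 10%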
GASC-1 inh: inhibitors of human GASC-1 (JMJD2C) demethylase. GST-JMJD2C(1-420) H3K9me3 demethylation, DELFIA europium. AID 2099. inhibition, % at 2.35 µM. 330,000 compounds, 0.069% hits;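 active means more than half of a compound's replicate wells show inhibition beyond 50%, single wells judged on their own value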;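 further: signal counts dimethyl H3K9 product captured on neutravidin plate; 0% = median of DMSO wells and 100% = 0.3 times that DMSO median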
Target sequence (Q9H3R0 1-420 limits assumed): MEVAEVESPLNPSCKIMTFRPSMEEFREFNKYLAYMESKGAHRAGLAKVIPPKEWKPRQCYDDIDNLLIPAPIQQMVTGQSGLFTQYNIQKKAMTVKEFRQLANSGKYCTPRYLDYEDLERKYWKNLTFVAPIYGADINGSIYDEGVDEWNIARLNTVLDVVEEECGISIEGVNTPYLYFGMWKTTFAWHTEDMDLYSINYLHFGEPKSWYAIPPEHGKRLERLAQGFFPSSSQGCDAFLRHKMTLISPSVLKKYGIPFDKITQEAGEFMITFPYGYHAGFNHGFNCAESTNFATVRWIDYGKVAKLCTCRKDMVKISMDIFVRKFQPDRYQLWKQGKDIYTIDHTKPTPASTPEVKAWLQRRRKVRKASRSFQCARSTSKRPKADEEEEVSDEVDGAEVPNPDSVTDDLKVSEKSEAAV
T cell HTS: T cell immune modulators affecting CD8 T cell-vesicle binding; 2C CD8+ T cell-vesicle binding, flow cytometry; stronger effect = lower value; response (vesicle binding), % at 7 µM; 330,000 compounds, 0.068% hits; AID 2052;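 active means response, share of CD8 T cells binding vesicles, and their 90th percentile fluorescence all below set limits, cut at about 80% in these data, passing the limit was not always enough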;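 further: values below 100% mean blocked vesicle binding to the CD8+ T cells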
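material = purified 2C TCR transgenic mouse naive CD8+ T cells | controls = Unloaded micro-vesicles (low), QL9 vesicles with 0.7% DMSO (high) | detection = cytometric PE anti-B7-1 and Alexa647 anti-CD8 signals after 1% paraformaldehyde fixation | incubation = binding step 1.5 h, 37 °C, antibody labelling 20 min, ice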
SUMO Mot1 rescue: inhibitors of SUMOylation pathway: yeast Mot1-301 growth rescue | S. cerevisiae Mot1-301 growth rescue, ATP luminescence, 38.5C; percent above DMSO median, 100 means doubled | growth rescue, % at 18.8 µM | 320,000 compounds, 1% hits;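 active means every valid replicate shows activation above 250% relative to neutral control wells; inactive means the rest, any valid replicate at or below 250%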;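 further: OY570 slx delta 5 strain wells were the positive control but not used for scaling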
Yeast Mot1 SUMO: SUMO pathway inhibitors in yeast Mot1-301 growth | shares compounds with SUMO Mot1 rescue | S. cerevisiae Mot1-301 galactose growth, ATP luminescence, 24 h; -100 = growth of slx-deleted rescue strain | growth activity, percent, % at 42 µM | 2,300 tested, under 10 active | AID 493004;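 active means Signal drops as the depositor expects, and the fitted half-maximal dose is no more than ten times the top valid tested dose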;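 further: more negative values mean stronger growth rescue toward the control strain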
Starred values were filed as active, the others as inactive; i = inactive; nt = no result shown; + = active, no number. Compounds with a hit are over-represented: about 1.4% of the library has one in this group of screens.

SMILES | HIF activator | GASC-1 inh | T cell HTS | SUMO Mot1 rescue | Yeast Mot1 SUMO
Cc1c(O)ccc(C(=O)CN2C(=O)c3ccccc3C2=O)c1O | -1 | -6 | 127 | 876* | 2
CCN1CCN(CC(=O)Nc2cccc(C)c2C)C(=O)C1=O | 0 | 3 | 397 | 518* | 1
COC(=O)CN1C(=O)c2cccc3cccc1c23 | 2 | 115 | 231 | 798* | -1
COc1cc(/C=C(\C#N)C(=O)Nc2ccc(C(=O)O)cc2)ccc1OC(=O)c1cccc(F)c1 | -29 | -12 | 220 | 827* | 1
CC[n+]1c(/C=C/N(C)c2ccccc2)n(-c2ccccc2)c2ccc(-c3nc4ccccc4s3)cc21 | -2 | -31 | 236 | 501* | -1
CCn1cc(C(=O)N(C)c2cc(C)ccc2OC)c2cc(OC)c(OC)cc2c1=O | -45 | -7 | 373 | -25 | nt
O=C(O)CC1S/C(=N/N=C/C2CC=CCC2)NC1=O (centres undefined) | 0 | 1 | 315 | 368 | nt
CCn1nc(C)c(CNC(=O)Nc2ccccc2C(=O)OC)c1C | 0 | 0 | 362 | -8 | nt
COC(=O)Nc1ccc(S(=O)(=O)N2CCCC(C(=O)NC3CCS(=O)(=O)C3)C2)cc1 (centres undefined) | -1 | 19 | 376 | 387* | 0
COc1cc(CN2CCN(c3ncccn3)CC2)cc(OC)c1 | -3 | 22 | 241 | 534* | 0
CCOc1ccc(NC(=O)CC2C(=O)N(c3ccc(OC)c(Cl)c3)C(=S)N2C2CC2)cc1 (centres undefined) | 0 | 6 | 157 | 347 | nt
C/C(=N\NC(=O)c1cccc(N/N=C(\C)c2ccc([N+](=O)[O-])cc2)c1)c1ccc([N+](=O)[O-])cc1 | 0 | -6 | 155 | 540* | 1
CC(C)C(NC(=O)C(NC(=O)C1OC2OC(C)(C)OC2C2OC(C)(C)OC12)C(C)C)C(=O)O (centres undefined) | 0 | 11 | 300 | nt | nt
CN(CC(=O)N1CCc2[nH]c3ccc(F)cc3c2C1)CC1OCCO1 | -16 | 11 | 512 | 736* | 0
CCc1nnc(NC(=O)c2cc(S(=O)(=O)N3CCN(c4ccccc4)CC3)ccc2Cl)s1 | -2 | 0 | 198 | -1 | nt
COc1ccc(OC)c(NC(=O)c2cccc(NC(=O)c3ccccc3C(=O)O)c2)c1 | 0 | -3 | 305 | -3 | nt
Cc1cc(OCCCC(=O)Nc2cccc(-n3cnnn3)c2)ccc1Cl | 0 | -2 | 197 | -7 | nt
COCc1cc(=O)n2[nH]c(C)cc2n1 | 0 | 2 | 241 | -15 | nt
Cc1nc(N/N=C\c2ccc3c(c2)OCO3)sc1C | 6 | 6 | 323 | 497* | 0
C[C@]12CCC(=O)C[C@@H]1CC[C@@H]1[C@@H]2CC[C@]2(C)[C@@H](C(=O)COC(=O)CCC(=O)O)CC[C@@H]12 | -14 | -4 | 204 | 25 | nt
CN(C)C(=O)CNC(=O)C1CCCCC1 | 0 | -4 | 159 | + | 0
COc1ccccc1CNC(=O)C1CCC(CNS(=O)(=O)c2ccc(C)cc2)CC1 (centres undefined) | -9 | -2 | 129 | 625* | 0
COc1ccc(N2CCN(CCC(=O)c3ccc4ccccc4c3)CC2)cc1 | 0 | -2 | 389 | 26 | nt
CCCCn1c(N)c(N(CC(C)C)C(=O)CC2CCCCC2)c(=O)[nH]c1=O | 0 | 9 | 408 | 2 | nt
Cc1c(NP(=O)(c2ccc(Br)cc2)c2ccc(Br)cc2)c(=O)n(-c2ccccc2)n1C | 0 | -22 | 236 | 381* | 0
SMILES | HIF activator | GASC-1 inh | T cell HTS | SUMO Mot1 rescue | Yeast Mot1 SUMO
Cc1cc(=O)[nH]c2ccc(S(=O)(=O)Nc3ccccc3)cc12 | 0 | -10 | 444 | -3 | nt
CC1(C)CNc2cc([N+](=O)[O-])ccc2S1 | 3 | -8 | 144 | 810* | 2
COc1cccc(NC(=O)CN2CCN(c3ccccc3F)CC2)c1 | 0 | 0 | 311 | 600* | 0
CCOC(=O)N1CCC(Nc2nc3ccccc3n3nnnc23)CC1 | 1 | -3 | 295 | 889* | 0
CCCN1C(=O)c2ccccc2NC1c1ccc(C)cc1 (centres undefined) | 0 | 6 | 299 | 458* | 1
CC(=O)NC1C(OCc2ccccc2)OC2COC(c3ccccc3)OC2C1OCC(=O)O (centres undefined) | 0 | 17 | 203 | 179 | nt
Cc1nc2ccccc2c(=O)n1CC(=O)N1CCOCC1 | 0 | 7 | 327 | 687* | 1
COc1ccc(CN2CSC(=S)N(Cc3ccccc3)C2)cc1 | 0 | -4 | 193 | 113 | nt
Cc1ccc([C@@H]2CC=C(C(=O)O)[C@H](c3ccccc3)N2S(=O)(=O)c2ccccc2C)cc1 | nt | nt | 251 | nt | nt
COc1ccc(/C=C(\C#N)C(=O)c2cccn2C)cc1 | -1 | 11 | 123 | 396* | 0
COc1ccc(C2=CCN3CCCCC3C2)c(-c2ccc(OC)c(OC)c2)c1 (centres undefined) | nt | 4 | 218 | -1 | nt
O=C(O)CC(NC(=O)c1ccc2c(c1)OCO2)c1cccc([N+](=O)[O-])c1 (centres undefined) | 0 | 4 | 143 | + | 0
CN(c1ccccc1)S(=O)(=O)c1ccc(Cl)c(C(=O)NCC(c2ccco2)N2CCCC2)c1 (centres undefined) | nt | 1 | 215 | -9 | nt
c1ccc(-c2nc(N3CCOCC3)c3ccccc3n2)nc1 | 0 | 7 | 392 | 481* | -1
CC(C)NC(=O)CCCc1cn(C)c2ccccc12 | -1 | -10 | 563 | 503* | 1
CC(C)CN(C(=O)COC(=O)c1ccc2c(c1)OCCO2)c1c(N)n(Cc2ccccc2)c(=O)[nH]c1=O | 0 | 4 | 372 | 7 | nt
Cc1nc(C(F)(F)F)c(C(=O)O)cc1-c1nc(-c2ccccc2)cs1 | 1 | -18 | 238 | -14 | nt
COc1ccc2c(c1)OC[C@H]1[C@H]2N2C(=O)c3ccccc3NC(=O)[C@@]2(C)[C@H]1c1ccccc1 | nt | nt | i | 640* | 2
COc1cccc(CN2CCN(C(=O)c3cccc4ccccc34)CC2)c1OC | 0 | 122 | 310 | 735* | 0
COc1ccc(CN2CCCCCC2)cc1 | -15 | -3 | 262 | 487* | 0
COc1cc(NC(=O)c2ccccc2F)c(OC)cc1NC(=O)CN1CCCCC1 | 5 | 14 | 275 | 552* | 0
O=S1(=O)NC(c2ccccc2)CC(CC2CCCCC2)O1 (centres undefined) | 0 | 5 | 571 | 943* | 0
COc1cc(NC(=O)CN2CCN(c3ccccc3F)CC2)cc(OC)c1 | nt | 2 | 275 | 14 | nt
Cc1ccc(NC(=O)CSCC(=O)Nc2ccccc2N2CCCC2)cc1 | -29 | -8 | 158 | 421* | 0
CCc1ccc([C@@H]2CC=C(C(=O)O)[C@H](c3ccc(C)cc3)N2S(=O)(=O)c2ccc(C)cc2)cc1 | nt | nt | 267 | nt | nt
CCC(Cc1ccccc1)NC(=O)C1=C(C)C(=O)OC12CCC(C)CC2 (centres undefined) | 0 | 2 | 586 | -3 | nt
CN(C(=O)COC(=O)c1cc(-c2ccc(Cl)s2)nc2ccccc12)C1CCS(=O)(=O)C1 (centres undefined) | -57 | 3 | 794 | 511* | 1
O=C(COC(=O)C12CC3CC(CC(Br)(C3)C1)C2)Nc1c(F)cccc1F | nt | 0 | 166 | 31 | nt

Screens as filed in PubChem.
